Test results from ChEMBL document CHEMBL2176964, “Small molecule inhibitors of Bacillus anthracis protective antigen proteolytic activation and oligomerization” (J Med Chem, 2012).
The source made the active and inactive calls. The rule behind the calls is not given here.

Key:
[1] = target: Protective antigen (Bacillus anthracis) (UniProt P13423); assay: Inhibition of Bacillus anthracis Protective antigen-mediated cytotoxicity in RAW264.7 cells at 3 uM compound co-treated for 5 hrs with antigen measured after 48 hrs by MTT assay in presence of FP59; assay type: cell-based
[2] = target: Protective antigen (Bacillus anthracis) (UniProt P13423); assay: Inhibition of Bacillus anthracis Protective antigen assessed as reduction in PA83 level in CHO C4 cells at 100 uM after 1 hr by Western blot analysis relative to untreated-control; assay type: cell-based
Homo sapiens = species: Homo sapiens; assay: Inhibition of human furin-mediated TGFalpha-PE38 cleavage at 1 to 100 uM after 1 hr by Western blot analysis
In short: (§1)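 Substrate at 100 nM (purified PA for PA83 cleavage; TGFα-PE38 with a furin-cleavable RKKR linker) was mixed with 1, 10 or 100 μM inhibitor, or 1% DMSO. Buffer: 50 mM Hepes pH 7.5, 2 mM CaCl2, 0.5 mM EDTA, 0.2% octyl glucoside. Soluble human furin was added at 1 nM final for 1 h at 37°C. The reaction was boiled in SDS dye, run on a 4–20% gel and blotted with anti-PA or anti-Pseudomonas exotoxin serum.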

HT-1080 [3] = assay: Cytotoxicity against human HT1080 cells at 10 to 100 uM by MTT assay; assay type: cell-based; conditions: ht-1080, 100 µM
In short: (§2)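 Compound toxicity was measured in serum-free DMEM with 10 mM Hepes pH 7.3 and gentamicin at 37°C, by MTT read-out. There were two exposure schemes: a 5-h exposure, or a 54-h incubation in which the inhibitor was removed from the medium after 5 h. MTT cannot distinguish growth inhibition from toxicity.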

[4] = target: Protective antigen (Bacillus anthracis) (UniProt P13423); assay: Inhibition of Bacillus anthracis Protective antigen assessed as reduction in PA83 level in CHO C4 cells at 100 uM after 1 hr by Western blot analysis relative to untreated-control in presence of lethal factor; assay type: cell-based
[5] = target: Protective antigen (Bacillus anthracis) (UniProt P13423); assay: Inhibition of Bacillus anthracis Protective antigen-mediated cytotoxicity in RAW264.7 cells at 10 uM compound co-treated for 5 hrs with antigen by MTT assay in presence of lethal factor; assay type: cell-based
RAW264.7 [6] = assay: Cytotoxicity against mouse RAW264.7 cells at 10 to 100 uM by MTT assay; assay type: cell-based; conditions: raw264.7, 100 µM; in short: as §2
[7] = target: Protective antigen (Bacillus anthracis) (UniProt P13423); assay: Inhibition of Bacillus anthracis Protective antigen-mediated cytotoxicity in human HT1080 cells by MTT assay in presence of fetal bovine serum; assay type: cell-based; conditions: HT-1080
[8] = target: Protective antigen (Bacillus anthracis) (UniProt P13423); assay: Inhibition of Bacillus anthracis Protective antigen-mediated cytotoxicity in RAW264.7 cells by MTT assay in presence of fetal bovine serum; assay type: cell-based
[9] = target: Protective antigen (Bacillus anthracis) (UniProt P13423); assay: Inhibition of human furin-mediated Bacillus anthracis PA83 cleavage at 1 to 100 uM after 1 hr by Western blot analysis; in short: as §1
[10] = target: Protective antigen (Bacillus anthracis) (UniProt P13423); assay: Inhibition of Bacillus anthracis Protective antigen assessed as reduction in PA63 level in CHO C4 cells at 100 uM after 1 hr by Western blot analysis relative to untreated-control; assay type: cell-based
[11] = target: Protective antigen (Bacillus anthracis) (UniProt P13423); assay: Inhibition of Bacillus anthracis Protective antigen-mediated cytotoxicity in RAW264.7 cells at 100 uM compound co-treated for 5 hrs with antigen measured after 48 hrs by MTT assay in presence of FP59; assay type: cell-based
[12] = target: Protective antigen (Bacillus anthracis) (UniProt P13423); assay: Inhibition of Bacillus anthracis Protective antigen-mediated cytotoxicity in RAW264.7 cells at 100 uM compound co-treated for 5 hrs with antigen by MTT assay in presence of lethal factor; assay type: cell-based
[13] = target: Protective antigen (Bacillus anthracis) (UniProt P13423); assay: Inhibition of Bacillus anthracis Protective antigen-mediated cytotoxicity in HT1080 cells at 100 uM compound co-treated for 5 hrs with antigen measured after 48 hrs by MTT assay in presence of FP59; assay type: cell-based; conditions: HT-1080
[14] = target: Protective antigen (Bacillus anthracis) (UniProt P13423); assay: Inhibition of matrix metalloprotease activated Bacillus anthracis Protective antigen-mediated cytotoxicity in HT1080 cells at 100 uM compound co-treated for 5 hrs with antigen measured after 48 hrs by MTT assay in presence of FP59; assay type: cell-based; conditions: HT-1080
[15] = target: Protective antigen (Bacillus anthracis) (UniProt P13423); assay: Inhibition of Bacillus anthracis Protective antigen-mediated cytotoxicity in RAW264.7 cells compound co-treated for 5 hrs with antigen by MTT assay in presence of lethal factor; assay type: cell-based
HT-1080 [16] = assay: Cytotoxicity against human HT1080 cells compound incubated at 10 to 100 uM for extended period by MTT assay; assay type: cell-based; conditions: ht-1080, 100 µM; in short: as §2
RAW264.7 [17] = assay: Cytotoxicity against mouse RAW264.7 cells compound incubated at 10 to 100 uM for extended period by MTT assay; assay type: cell-based; conditions: raw264.7, 100 µM; in short: as §2

Sequence of Protective antigen (Bacillus anthracis) (P13423 whole entry): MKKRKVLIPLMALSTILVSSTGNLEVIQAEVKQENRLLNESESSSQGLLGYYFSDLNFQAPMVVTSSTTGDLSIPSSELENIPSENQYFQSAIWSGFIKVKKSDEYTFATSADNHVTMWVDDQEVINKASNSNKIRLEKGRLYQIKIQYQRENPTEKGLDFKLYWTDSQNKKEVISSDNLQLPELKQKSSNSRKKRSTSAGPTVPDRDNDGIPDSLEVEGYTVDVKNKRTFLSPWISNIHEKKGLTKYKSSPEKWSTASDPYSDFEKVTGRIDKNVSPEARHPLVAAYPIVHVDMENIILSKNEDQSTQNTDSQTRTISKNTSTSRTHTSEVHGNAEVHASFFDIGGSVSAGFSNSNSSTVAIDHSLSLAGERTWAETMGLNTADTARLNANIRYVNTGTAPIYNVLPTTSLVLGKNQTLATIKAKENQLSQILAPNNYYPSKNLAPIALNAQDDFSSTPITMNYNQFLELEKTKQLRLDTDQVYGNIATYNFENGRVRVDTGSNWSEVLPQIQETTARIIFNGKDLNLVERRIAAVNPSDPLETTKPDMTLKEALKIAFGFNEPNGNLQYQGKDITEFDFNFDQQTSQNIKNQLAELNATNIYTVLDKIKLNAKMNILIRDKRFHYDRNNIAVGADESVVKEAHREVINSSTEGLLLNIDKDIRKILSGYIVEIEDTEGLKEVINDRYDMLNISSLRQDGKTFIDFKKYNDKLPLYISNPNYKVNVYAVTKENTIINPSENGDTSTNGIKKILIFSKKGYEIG

Compound | inhibition [1] | inhibition [2] | inhibition (Homo sapiens) | Activity (HT-1080 [3]) | inhibition [4] | inhibition [5] | Activity (RAW264.7 [6]) | inhibition [7] | inhibition [8] | inhibition [9] | inhibition [10] | inhibition [11] | inhibition [12] | inhibition [13] | inhibition [14] | inhibition [15] | Activity (HT-1080 [16]) | Activity (RAW264.7 [17])
NC(=O)c1ccccc1NC(=O)c1ccc(C(=O)Nc2ccccc2C(N)=O)cc1 | Active | inactive | inactive | Non-toxic | inactive | Active | Non-toxic | inactive | inactive | inactive | Active |  |  |  |  |  |  | 
O=c1c(O)c(-c2ccc(O)c(O)c2)oc2cc(O)cc(O)c12 |  | inactive | inactive |  | inactive |  |  | inactive | inactive | inactive | inactive | Active | Active | Active | Active |  |  | 
NC(=O)c1ccccc1NC(=O)c1cccc(C(=O)Nc2ccccc2C(N)=O)c1 |  |  |  |  |  |  |  |  |  |  |  |  |  |  |  | Active |  | 
Oc1ccccc1/C=N/c1ccc(Cc2ccc(/N=C/c3ccccc3O)c(O)c2)cc1O | Active | inactive | inactive |  | inactive | Active |  | inactive | inactive | Active | Active |  |  |  |  |  | Toxic | Toxic
